# The source made the active and inactive calls. The rule behind the calls is not given here.
# Legend:
# 2008 = test: Growth inhibition of human 2008 cells; assay type: functional
# [1] = Cytotoxicity against human U87 cells after 96 hrs by sulforhodamine B assay; assay type: functional, cell-based, U-87MG ATCC; conditions: U-87 MG
# Tubulin (Homo sapiens) [2] = target: T1, Tubulin (Homo sapiens) (UniProt P68371+Q9H4B7+P0DPH7+P68366+Q13509+Q71U36+P04350+Q3ZCM7+P07437+P68363+Q9BQE3+Q6PEY2+Q13885+Q9BVA1+Q9BUF5); test: Inhibition of tubulin polymerization in human DU145 cells at 10 to 50 nM pretreated with paclitaxel for 24 hrs followed by compound treatment for 4 hrs by Western blotting analysis; assay type: cell-based; conditions: DU-145
# Method in brief: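 DU145 cells were plated at 1.0×10⁴/well and treated for 24 h. Alternatively, cells were pretreated with paclitaxel for 24 h, then exposed to compound for 4 h. Cells were lysed in hypotonic buffer (1 mM MgCl₂, 2 mM EGTA, Tris pH 6.6, 0.5% NP40, protease inhibitors) and spun 10 min at 14,000 rpm. Pellet (polymerized) and supernatant (soluble) fractions were blotted for α-tubulin.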
# DU-145 [3] = test: Cytotoxicity against human DU145 cells after 96 hrs by trypan blue exclusion assay; assay type: functional, cell-based
# Method in brief: (§1)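 Cells were grown in DMEM or RPMI with 10% FBS and plated at 2.5×10⁴ cells/well in 12-well dishes. Compounds were added 24 h later at various concentrations. After 96 h, viable cells were counted by trypan blue exclusion from duplicate wells. Results are the mean of two independent experiments.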
# MDCK = test: Apparent permeability from basolateral to apical side in MDCK cells expressing MDR-1 at 10 uM after 90 mins by LC-MS/MS analysis; assay type: ADME, cell-based, Canis lupus familiaris; conditions: dog, 1.5 h
# Method in brief: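 MDCK-MDR1 (Pgp-expressing) monolayers were used 3–4 days post-seeding, only if TEER exceeded 1000 Ω·cm² before and after the run. Compound starting concentration was 10 μM. Transport was measured A→B and B→A over 90 min and quantified by LC/MS/MS. Apparent permeabilities gave the efflux ratio.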
# DU-145 [4] = test: Mitotoic arrest in human DU145 cells assessed as rosette of condensed DNA without mitotic spindle at 25 nM after 24 hrs by FITC and propidium iodide staining-based confocal laser microscopic analysis; assay type: functional, cell-based
# Method in brief: (§2)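 DU145 cells grown on glass coverslips, exposed to 0.025 μM for 24 h, fixed in 4% paraformaldehyde, permeabilized in PBS with 10% FBS/0.1% Triton X-100, stained with FITC-conjugated anti-α-tubulin (DM1A, 1 h, 37 °C) and propidium iodide (1 μg/mL, 5 min), then imaged by confocal microscopy (60× objective, XYZ-sectioning); DMSO-treated cells as vehicle.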
# Mus musculus [5] = test: Toxicity in NCR-nu/nu mouse assessed as reduction in body weight at 20 mg/kg, ip treated 3 times a week for 2 weeks measured on alternate days for 14 days; assay type: organism-based; set-up: dose 20 mg/kg, route intraperitoneal; conditions: in vivo, 336 h
# Method in brief: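 Female athymic NCr-nu/nu mice bearing subcutaneous BT20 hind-leg tumors (~100–150 mm³) were given 20 mg/kg IP in DMSO (0.1 mL), 3 times a week for 2 weeks (N=8; vehicle N=7).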
# Liver [6] = test: Metabolic stability in human liver S9 fraction assessed as compound remaining at 10 uM after 1 hr by LC-MS/MS analysis; assay type: ADME, subcellular; conditions: s9, 1 h
# Method in brief: (§3)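 Compound at 10 μM was incubated with rat, dog or human liver S9 fraction (1 mg/mL) for 0, 30 and 60 min. Parent remaining at 1 h was quantified by LC-MS/MS.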
# DU-145 [7] = test: Induction of apoptosis in human DU145 cells assessed as caspase activation at 10 to 20 nM after 24 to 72 hrs by Western blotting analysis; assay type: functional, cell-based
# Plasma [8] = test: Plasma protein binding in rat at 10 to 50 uM by equilibrium dialysis; assay type: ADME, cell-free
# DU-145 [9] = test: Cell cycle arrest in human DU145 cells assessed as accumulation at G2/M phase at 0.02 uM after 24 hrs by propidium iodide staining-based FACS flow cytometric analysis; assay type: functional
# Method in brief: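 DU145 cells were plated at 1.0×10⁶ per dish in DMEM/10% FBS and treated 24 h later with increasing concentrations. After 24 h, attached and floating cells were pooled and fixed in ice-cold 70% ethanol for at least 24 h. Cells were stained with propidium iodide (50 μg/mL) plus RNase A for 30 min at 37 °C, then read on a FACScan with cell-cycle modelling.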
# Mus musculus [10] = test: AUC in ICR mouse at 5 mg/kg, po by LC-MS/MS analysis; assay type: ADME, organism-based, Plasma; set-up: dose 5 mg/kg, route oral; conditions: in vivo
# Method in brief: (§4)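 Male ICR mice, 6–8 weeks old, N=3 per group. Single 5 mg/kg dose in NMP:PEG300:water (1:4:5 v/v), given as IV bolus or oral gavage. Serial arterial blood was drawn through a carotid cannula at 2–360 min. Plasma was protein-precipitated with acetonitrile containing internal standard and assayed by LC/MS/MS. Parameters were derived by noncompartmental analysis.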
# Mus musculus [11] = test: AUC in ICR mouse at 5 mg/kg, iv by LC-MS/MS analysis; assay type: ADME, organism-based, Plasma; set-up: dose 5 mg/kg, route intravenous; conditions: in vivo; method in brief: as §4
# Mus musculus [12] = test: Clearance in ICR mouse at 5 mg/kg, iv by LC-MS/MS analysis; assay type: ADME, organism-based; set-up: dose 5 mg/kg, route intravenous; conditions: in vivo; method in brief: as §4
# DU-145 [13] = test: Mitotoic arrest in human DU145 cells assessed as presence of micronucleated cells at 25 nM after 24 hrs by FITC and propidium iodide staining-based confocal laser microscopic analysis; assay type: functional, cell-based; method in brief: as §2
# DU-145 [14] = test: Mitotoic arrest in human DU145 cells assessed as complete depolymerization of microtubule cytoskeleton at 25 nM after 24 hrs by FITC and propidium iodide staining-based confocal laser microscopic analysis; assay type: functional, cell-based; method in brief: as §2
# Mus musculus [15] = test: Volume of distribution at steady state in ICR mouse at 5 mg/kg, iv by LC-MS/MS analysis; assay type: ADME, organism-based; set-up: dose 5 mg/kg, route intravenous; conditions: in vivo
# Method in brief: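 Male ICR mice, 6–8 weeks old (N=3 per group), with a carotid artery cannula implanted one day before dosing. Dosed at 5 mg/kg in NMP:PEG300:water (1:4:5) as an IV bolus or by oral gavage. Blood drawn at 2–360 min; plasma protein-precipitated with acetonitrile containing internal standard, assayed by LC/MS/MS; noncompartmental analysis.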
# [16] = Cytotoxicity against human Caco2 cells after 1 hr by Alamar Blue assay; assay type: cell-based; conditions: Caco-2 cells, read-out: LD50
# Tubulin (Sus scrofa) = Tubulin (Sus scrofa) (UniProt P02554+P02550); test: Competitive binding affinity to pig brain tubulin paclitaxel binding site at 0.1 to 100 uM after 1 hr by mass spectrophotometric analysis in presence of paclitaxel and GTP
# Method in brief: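 Porcine brain tubulin (1.0 mg/mL) in PIPES 80 mM, MgCl₂ 2 mM, EGTA 0.5 mM, pH 6.9, at 37 °C. […] Competitor was 0.1–100 μM for 1 h. Unbound ligand in the 30 kDa ultrafiltrate was measured by MS. Runs were in triplicate; IC50 came from a Hill fit.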
# Tubulin (Homo sapiens) [17] = target: T1, Tubulin (Homo sapiens); test: Inhibition of tubulin polymerization in human DU145 cells after 24 hrs by Western blotting analysis; assay type: cell-based; conditions: DU-145
# Mus musculus [18] = test: Elimination half life in ICR mouse at 5 mg/kg, iv by LC-MS/MS analysis; assay type: ADME, organism-based; set-up: dose 5 mg/kg, route intravenous; conditions: in vivo; method in brief: as §4
# Plasma [19] = test: Plasma protein binding in human at 10 to 50 uM by equilibrium dialysis; assay type: ADME, cell-free
# A-431 = test: Cytotoxicity against human A431 cells after 96 hrs by trypan blue exclusion assay; assay type: functional; conditions: A-431, 96 h; method in brief: as §1
# Liver [20] = test: Metabolic stability in dog liver S9 fraction assessed as compound remaining at 10 uM after 1 hr by LC-MS/MS analysis; assay type: ADME, subcellular, Canis lupus familiaris; conditions: s9, 1 h; method in brief: as §3
# [21] = Growth inhibition of multidrug-resistant human MES-SA/Dx5 cells; assay type: functional
structure (smiles),measurement,setting,value
COc1cc(OC)c(/C=C/S(=O)(=O)Nc2ccc(OC)c(N)c2)c(OC)c1,GI50,2008,0.006 µM
same,IC50,[1],0.009 µM
same,inhibition,Tubulin (Homo sapiens) [2],Active
same,Activity,DU-145 [3],Dose-dependent effect
same,IC50,"DU-145 [3]; DU-145, 96 h",0.005 µM
same,Papp,MDCK,72 ×10⁻⁶ cm/s
same,Activity,DU-145 [4],Active
same,Activity,Mus musculus [5],Non-toxic
same,Stability,Liver [6],20%
same,Activity,DU-145 [7],Active
same,PPB,Plasma [8],99.73%
same,Activity,DU-145 [9],Active
same,AUC,Mus musculus [10],700 ng·h/mL
same,AUC,Mus musculus [11],2040 ng·h/mL
same,CL,Mus musculus [12],41.3 mL/min/kg
same,Activity,DU-145 [13],Active
same,Activity,DU-145 [14],Active
same,Vdss,Mus musculus [15],2.13 L/kg
same,CC50 at 1 h,[16],> 1000 µM
same,Activity,Tubulin (Sus scrofa),inactive
same,inhibition,Tubulin (Homo sapiens) [17],Dose-dependent effect
same,beta t1/2,Mus musculus [18],1.7 h
same,PPB,Plasma [19],99.67%
same,GI50,A-431,0.005 µM
same,Stability,Liver [20],57%
same,GI50,[21],0.01 µM

# — ChEMBL document CHEMBL2396655, “Design, synthesis, and biological evaluation of (E)-N-aryl-2-arylethenesulfonamide analogues as potent and orally bioavailable microtubule-targeted anticancer agents” (J Med Chem, 2013)
